Hits are enriched below; roughly 3.5% of the tested compounds scored in any of these assays.
MEKK2 WT-MEK5: raises or lowers MEK5 binding to wildtype human MEKK2 PB1 domain | Q9Y2U5 | bead flow cytometry, Alexa488-MEK5 binding to MEKK2 WT; actives lie on both sides | binding response (% of control), % at 10 µM | 1.1% of 290,000 active | AID 1531; in the data active = binding response below about 67% or above about 130%
MEKK3 PB1 HTS: raises or lowers MEK5 binding to the human MEKK3 PB1 domain; Q99759; 1.4% of 290,000 active; binding response (% of control), % at 10 µM; bead-based flow cytometry, Alexa488-MEK5 binding to MEKK3; actives lie on both sides; 0 = blocked by unlabeled MEK5, 100 = vehicle; AID 1529;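 active = binding response more than 3 SD above or below the average of its plate-row segment, actives on both sides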;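 also: Alexa488 bead fluorescence after subtracting the streptavidin-only scavenger bead signal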
ABCB1 inh: inhibitors of human ABCB1 transporter, ABCG2 counter-screen; P08183; CCRF-Adr cells, JC-1 efflux, flow cytometry; inhibition, % at 6.6 µM; 0.067% of 190,000 active; AID 1326; in the data active = inhibition above about 40%;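 also: higher value means more JC-1 retained so stronger ABCB1 efflux block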
WT yeast gro inh: growth inhibition of WT yeast, mitochondrial fusion screen | AID 1362 | inhibition, % at 10 µM | mitochondrial fusion phenotypic screen, WT strain | 2.1% of 190,000 active; in the data active = inhibition above about 58%; tested in S. cerevisiae
ABCG2 block: inhibitors of human ABCG2 transporter, ABCB1 counter-screen | 0.1% of 190,000 active | Q9UNQ0 | inhibition, % at 6.6 µM | IgMXP3 cells, JC-1 efflux, flow cytometry;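 active = inhibition above 80%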
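Test system: IgMXP3 (ABCG2) plus far-red-tagged CCRF-Adr (ABCB1) cells. Reagent: JC-1 dye as substrate. Timing: 10 min exposure at 25 °C with rotation, no wash. Measured by: flow cytometric JC-1 green MFI at 530 nm. Read-out: percent efflux inhibition, scaled nicardipine 100% to DMSO 0%. Control set: nicardipine and DMSO wells.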
MEKK2 mut-MEK5: signal of MEK5 binding to mutant human MEKK2 PB1 domain; 0.35% of 290,000 active; bead flow cytometry, Alexa488-MEK5 binding to MEKK2 mutant; percent response, % at 10 µM; AID 1530; in the data active = percent response above about 24%, passing the limit was not always enough
MEKK2wt confirm: raises or lowers MEK5 binding to wildtype human MEKK2, retest; shares compounds with MEKK3 PB1 HTS; bead flow cytometry, Alexa488-MEK5 binding to MEKK2 WT; actives lie on both sides; binding response (% of control), % at 10 µM; 2.4% of 5,900 active; in the data active = binding response below about 16% or above about 210%; inactive = in between
MEKK2mut-MEK5: signal of MEK5 binding to mutant human MEKK2, retest; percent response, % at 10 µM; shares compounds with MEKK3 PB1 HTS; bead flow cytometry, Alexa488-MEK5 binding to MEKK2 mutant; 2% of 5,900 active; in the data active = percent response mostly above about 71%, no sharp cut-off; inactive = mostly below about 38%;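 also: higher means compound restores mutant binding toward wildtype level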
MEKK3-MEK5 inh: MEKK3-MEK5 PB1 inhibition, single concentration confirmation; 1.8% of 5,900 active; shares compounds with MEKK3 PB1 HTS; bead flow cytometry, Alexa488-MEK5 binding to MEKK3; active compounds read low; binding response (% of control), % at 10 µM;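 active = binding response below 72% of control, or above a set upper limit, though filed actives all read lower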;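 also: lower values mean stronger disruption of MEK5 binding to MEKK3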
Numbers stand for hits; i = inactive; nt = not tested or not shown; [ ] = dose if it differs, or a comment.

SMILES	MEKK2 WT-MEK5	MEKK3 PB1 HTS	ABCB1 inh	WT yeast gro inh	ABCG2 block	MEKK2 mut-MEK5	MEKK2wt confirm	MEKK2mut-MEK5	MEKK3-MEK5 inh
NC1=NC[C@H](c2ccccc2)N1CCCCC1CCCCC1	146	i	nt	nt	nt	i	i	i	i
COc1ccc(Cn2c(SCc3ccccc3C)nc3cc(OC)c(OC)cc3c2=N)cc1	278	i	i	i	i	96	252	79	i
CCCCNCc1cc(Br)c(OCc2cccs2)c(OC)c1	136	i	i	i	i	i	i	i	i
O=C(O)c1cc2cccc(S(=O)(=O)N3CCCCC3)c2cc1O	i	i	nt	nt	nt	i	nt	nt	nt
CCOC(=O)C(=CNc1nc(-c2ccccc2)c(C(=O)Nc2ccc(-c3ccccc3)cc2)s1)C(=O)OCC	i	i	nt	nt	nt	i	nt	nt	nt
COc1cc(C2Nc3ccccc3NC3=C2C(=O)CC(C)(C)C3)cc(OC)c1OC (stereo not drawn)	i	i	nt	nt	nt	24	i	i	i
CC1CCCC(C)N1C(=O)COC(=O)Cc1ccc(F)cc1 (stereo not drawn)	i	i	nt	nt	nt	i	nt	nt	nt
CN(CCO)C(=O)c1cccc2c1-c1ccccc1C2=O	i	81[inhibitor]	i	i	i	i	i	i	i
COCCN(C(=O)CCC(=O)Nc1cccnc1)C(C(=O)NC1CCCCC1)c1ccccc1 (stereo not drawn)	i	i	i	i	i	i	nt	nt	nt
CCCN(CCC)CCNC(=O)c1cc2c(-c3ccc(Cl)cc3)nn(C)c2s1	184.0	i	nt	nt	nt	42.0	i	92.0	i
NS(=O)(=O)c1ccc(CCNCc2cc(Br)ccc2OCc2ccccc2)cc1	145.0	i	i	i	i	i	i	i	i
CCN1CCC(CNCc2cn(-c3ccc(OC)cc3)nc2-c2ccccc2Cl)C1 (stereo not drawn)	180.0	i	i	i	i	i	i	i	i
C=CCn1c(=O)c2ccccc2n2c(SCc3nnc(-c4ccccc4Br)o3)nnc12	i	i	i	i	i	i	nt	nt	nt
CN(C)CCCN(C(=O)/C=C/c1cccs1)c1nc2ccc(F)cc2s1	152	i	i	86	i	i	i	i	i
COC(=O)c1c(SCc2ccc(C#N)cc2)nc(=O)[nH]c1C	i	i	i	i	i	i	nt	nt	nt
C/C(=N\Nc1ccc(C(=O)O)cc1)c1ccc(-n2ccnc2)cc1	i	i	i	i	i	i	nt	nt	nt
CCOC(=O)N1CCN(C(=O)CNC(=O)c2ccc(Br)o2)CC1	i	i	nt	nt	nt	i	nt	nt	nt
O=C(Cc1cnn(-c2ccccc2)c1)c1ccc(O)c(O)c1O	i	i	i	i	i	i	nt	nt	nt
Nc1nncn1C(=O)CCCN1C(=O)c2ccccc2C1=O	i	122	i	i	i	i	i	i	i
Cc1cccc(NC2=C/C(=N/S(=O)(=O)c3cccs3)c3ccccc3C2=O)c1	i	i	i	i	i	i	nt	nt	nt
COCCNC(=S)Nc1ccc(Cl)c(Cl)c1	i	i	i	i	i	i	nt	nt	nt
O=C(c1c(F)cccc1F)N(Cc1ccccc1)Cc1ccccc1	i	i	nt	nt	nt	i	nt	nt	nt
CCN1CCc2nc(NC(=O)CC(c3ccccc3)c3ccccc3)sc2C1	183	i	i	i	i	44	i	i	i
O=C(CSc1nc2ccc(Nc3nc(N4CCOCC4)nc(N4CCOCC4)n3)cc2s1)Nc1ccccc1F	i	i	nt	nt	nt	i	nt	nt	nt
CCC(Sc1nc2ccccc2o1)C(=O)O (stereo not drawn)	i	i	i	i	i	i	nt	nt	nt
O=C(C[n+]1cnn(CC(=O)c2ccc(Cl)cc2Cl)c1)c1ccc([N+](=O)[O-])cc1	157	i	i	i	i	i	i	i	i
